One block for each molecule: values may come before it.
Assays:
DEGS1 = biological target: T1, DEGS1 (Homo sapiens, UniProt O15121); assay: In vitro DEGS assay with HCT-116 cell homogenates; format: biochemical
T1 sequence (O15121 1-323): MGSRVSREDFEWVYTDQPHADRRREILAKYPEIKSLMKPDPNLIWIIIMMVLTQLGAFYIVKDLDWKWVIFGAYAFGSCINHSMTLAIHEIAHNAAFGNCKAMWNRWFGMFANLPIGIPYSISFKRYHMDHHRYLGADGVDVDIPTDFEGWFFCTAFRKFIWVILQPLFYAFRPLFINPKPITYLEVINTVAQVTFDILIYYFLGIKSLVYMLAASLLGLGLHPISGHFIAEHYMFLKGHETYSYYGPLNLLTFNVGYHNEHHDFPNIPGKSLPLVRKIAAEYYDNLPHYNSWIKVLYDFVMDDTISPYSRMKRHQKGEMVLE
Outline: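 HCT-116 cells were treated for 1 or 2 h with test compound, reference inhibitor or DMSO. Cells were homogenized in 5 mM Hepes (pH 7.4) with 50 mM sucrose and kept 10 min on ice, and unbroken cells were removed at 250 × g for 5 min at 4 °C. Homogenate was incubated with 2 mM NADH and 10 μM C8:0-dihydroceramide substrate for 1 h at 37 °C. Lipids were extracted and C8:0-Cer and C8:0-SM quantified by LC-MS/MS; n = 3 independent experiments.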

human recombinant 5-LOX = biological target: T2, human recombinant 5-LOX (Homo sapiens, UniProt P09917); assay: 5-LOX activity, ferrous oxidation-xylenol orange; format: biochemical
T2 sequence (P09917 1-674): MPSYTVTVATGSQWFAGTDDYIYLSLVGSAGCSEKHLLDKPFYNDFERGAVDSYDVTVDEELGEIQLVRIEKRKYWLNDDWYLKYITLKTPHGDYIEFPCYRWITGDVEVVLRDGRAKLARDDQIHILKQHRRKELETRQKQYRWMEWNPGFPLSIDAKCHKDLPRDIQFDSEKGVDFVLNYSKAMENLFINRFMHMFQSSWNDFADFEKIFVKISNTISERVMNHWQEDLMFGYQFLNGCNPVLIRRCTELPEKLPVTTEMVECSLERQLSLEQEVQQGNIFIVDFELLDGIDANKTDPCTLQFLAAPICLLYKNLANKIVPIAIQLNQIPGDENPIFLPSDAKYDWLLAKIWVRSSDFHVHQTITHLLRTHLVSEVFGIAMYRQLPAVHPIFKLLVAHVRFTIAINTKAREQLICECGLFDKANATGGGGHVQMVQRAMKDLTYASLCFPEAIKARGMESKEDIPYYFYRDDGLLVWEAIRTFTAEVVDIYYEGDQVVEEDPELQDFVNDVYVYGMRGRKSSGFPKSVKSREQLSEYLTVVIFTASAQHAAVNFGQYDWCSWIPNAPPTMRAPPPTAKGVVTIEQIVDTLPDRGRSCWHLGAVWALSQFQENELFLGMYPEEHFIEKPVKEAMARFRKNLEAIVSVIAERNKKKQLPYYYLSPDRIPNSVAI

human recombinant COX-2 = biological target: T3, human recombinant COX-2 (Homo sapiens, UniProt P35354); assay: COX-2 enzyme activity assay; format: biochemical
T3 sequence (P35354 18-604): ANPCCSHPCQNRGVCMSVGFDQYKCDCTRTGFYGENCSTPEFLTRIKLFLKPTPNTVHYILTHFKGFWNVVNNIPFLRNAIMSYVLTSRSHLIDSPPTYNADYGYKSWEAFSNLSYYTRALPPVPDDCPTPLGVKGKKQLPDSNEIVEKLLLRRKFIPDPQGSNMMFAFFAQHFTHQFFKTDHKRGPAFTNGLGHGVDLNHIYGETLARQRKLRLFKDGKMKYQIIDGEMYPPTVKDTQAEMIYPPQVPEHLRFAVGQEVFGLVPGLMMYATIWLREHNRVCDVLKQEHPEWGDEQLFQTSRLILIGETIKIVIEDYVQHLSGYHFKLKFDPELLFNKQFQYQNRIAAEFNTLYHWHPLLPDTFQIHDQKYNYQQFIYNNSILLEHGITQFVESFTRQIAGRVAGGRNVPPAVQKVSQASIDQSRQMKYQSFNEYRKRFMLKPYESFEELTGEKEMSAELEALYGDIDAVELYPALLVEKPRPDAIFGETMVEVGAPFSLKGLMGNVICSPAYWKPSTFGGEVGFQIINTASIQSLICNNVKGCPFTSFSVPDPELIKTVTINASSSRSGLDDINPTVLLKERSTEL
Outline: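 Test compound was preincubated with enzyme in 0.1 M Tris (pH 8.0) containing 5 mM EDTA, 2 mM phenol and 1 µM hematin. Arachidonic acid (5 µM final) was added for 2 min, and 0.1 M HCl stopped the reaction. Stannous chloride in 0.1 M HCl reduced PGG2/PGH2 to PGF2α, quantified by ELISA. IC50 values are mean ± SEM of four or more independent experiments.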

[1] = system: DEGS-1 protein expression in HCT-116 cells; assay: Western blotting of DEGS-1 protein expression; format: cell-based, human; settings: 10 or 20 μM for 8 or 16 h
Outline: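 HCT-116 cells were lysed in Tris-EDTA buffer with 1% SDS, 2 mM Na3VO4 and protease inhibitors. Protein was measured by BCA, and equal amounts were resolved by SDS-PAGE and immunoblotted with anti-DEGS-1 antibody.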

HCT-116 cells [2] = assay: Western blotting of LC3-II, caspase-9 and PARP; format: cell-based, human; settings: 20 μM for 24 h
Outline: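 HCT-116 lysates were prepared in Tris-EDTA with 1% SDS, 2 mM Na3VO4 and protease inhibitors, and protein was quantified by BCA. Equal protein was resolved by SDS-PAGE and probed for LC3, caspase-9, PARP-1 and actin. Caspase-9 activation and PARP cleavage served as apoptosis read-outs and LC3-II as the autophagy read-out. Blots are representative of three or more independent experiments.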

HT-29 cells = assay: MTT cell viability assay, HT-29; format: cell-based, human; settings: time- and dose-dependent
Outline: (§1)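 Cells were grown with 10% FBS at 37 °C and 5% CO2: HCT-116 in McCoy's 5A, HT-29 in DMEM. Cells were exposed to test compound at indicated concentrations and times, and viability was read by MTT (mitochondrial dehydrogenase activity) relative to DMSO controls. […] Values are mean SD of at least three independent experiments.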

HCT-116 cells [3] = assay: Sphingolipid levels by LC-MS/MS; format: cell-based, human
Outline: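 Treated HCT-116 pellets were extracted in methanol/chloroform/water with internal standards (C12:0- and C25:0-ceramide, C17-sphingosine, C17-sphinganine, C12:0-SM), tip-sonicated 20 s, and incubated overnight at 48 °C. An aliquot was taken for total choline phospholipids (enzymatic colorimetric assay). The remainder was hydrolysed with methanolic KOH (37 °C, 2 h) and dried under N2. Positive-mode MRM LC-MS/MS was run, ceramides/sphingoid bases on C18 and SMs on C8; vs DMSO controls, n ≥ 3.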

HCT-116 cells [4] = assay: Annexin V / propidium iodide apoptosis, flow cytometry; format: cell-based, human; settings: 20 μM for 24 h, compared with DMSO-treated controls
Outline: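 HCT-116 cells were grown in McCoy's 5A with 10% FBS at 37 °C and 5% CO2. After treatment, floating and attached cells were pooled and stained with an annexin V–fluorescein/propidium iodide kit. Flow cytometry read apoptosis from annexin V (Ex 488, Em 518 nm) and necrosis from PI (Ex 488-540, Em 617 nm). Data are representative of three or more independent experiments.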

HCT-116 cells [5] = assay: MTT cell viability assay, HCT-116; format: cell-based, human; settings: time- and dose-dependent
Outline: as §1

DEGS = biological target: T4, DEGS (Rattus norvegicus, UniProt Q5XIF5); assay: DEGS assay with rat liver microsomal fraction; format: biochemical; settings: rat liver microsomal fraction as source of DEGS; data not shown
T4 sequence (Q5XIF5 1-323): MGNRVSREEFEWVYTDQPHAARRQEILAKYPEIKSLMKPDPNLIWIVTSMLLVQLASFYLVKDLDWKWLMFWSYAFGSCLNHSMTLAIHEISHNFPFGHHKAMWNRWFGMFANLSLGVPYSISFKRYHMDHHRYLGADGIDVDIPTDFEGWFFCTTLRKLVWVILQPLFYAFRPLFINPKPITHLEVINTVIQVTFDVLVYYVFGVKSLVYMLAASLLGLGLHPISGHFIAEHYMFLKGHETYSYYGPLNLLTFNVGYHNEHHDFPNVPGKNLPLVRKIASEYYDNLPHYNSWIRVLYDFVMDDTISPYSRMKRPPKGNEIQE

[6] = system: colon tumorigenesis induced by AOM and DSS; assay: AOM/DSS-induced colon tumorigenesis in mice; format: in vivo, male Balb/c mice; settings: 0.022% in diet

inhibition of DEGS1 enzyme activity (DEGS1; 1 μM, 1 or 2 h treatment of HCT-116 cells): ~ 95%
Compound: CCCCCCCCCCCCCC1=C([C@@H](O)[C@H](CO)NC(=O)CCCCCCC)C1 [C8-CPPC, C8-cyclopropenylceramide, reference compound]

IC50 (human recombinant 5-LOX): > 50 µM
IC50 (human recombinant COX-2): > 50 µM
Compound: Cc1c(O)cc2c(c1C)O[C@](C)(CCC[C@H](C)CCC[C@H](C)CCCC(C)C)CC2 [γT, γ-tocopherol]
inhibition of 5-LOX at 50 μM (human recombinant 5-LOX): neither γT nor δT at 50 μM inhibited COX-2 or 5-LOX
inhibition of COX-2 at 50 μM (human recombinant COX-2): neither γT nor δT at 50 μM inhibited COX-2

Compound: Cc1cc(O)cc2c1O[C@](C)(CCC[C@H](C)CCC[C@H](C)CCCC(C)C)CC2 [δT, δ-tocopherol]
inhibition of 5-LOX at 50 μM (human recombinant 5-LOX): neither γT nor δT at 50 μM inhibited COX-2 or 5-LOX
inhibition of COX-2 at 50 μM (human recombinant COX-2): neither γT nor δT at 50 μM inhibited COX-2

inhibition of DEGS1 enzyme activity (DEGS1; 20 μM, 1 h pre-incubation of HCT-116 cells): ~ 38%
inhibition of DEGS1 enzyme activity (DEGS1; 20 μM, 2 h pre-incubation of HCT-116 cells): ~ 47%
inhibition of DEGS enzyme activity (DEGS): failed to inhibit the enzyme activity
Compound: Cc1cc(O)cc2c1O[C@](C)(CCC[C@H](C)CCC[C@H](C)CCCC(C)C(=O)O)CC2 (some centres unmarked) [δT-13’-COOH]
effect on DEGS-1 protein expression [1]: no effect
LC3-II, a marker of autophagy (HCT-116 cells [2]): increase of LC3-II
cell viability (HT-29 cells): decreased the viability
C16:0-Cer (HCT-116 cells [3]; 20 μM, 2 h incubation, compared with solvent controls): significant decrease
sphingomyelin species and total SMs (HCT-116 cells [3]; 10 or 20 μM, 1-16 h): persistent decrease
total dihydroceramides, individual dhCers and dihydrosphingosine (HCT-116 cells [3]; 10 or 20 μM, after 1-2 h treatment, compared with controls): dose-dependently increased
apoptosis (annexin V staining) (HCT-116 cells [4]): induced early and late-stage apoptosis
cell viability (HCT-116 cells [5]): decreased the viability

effect on food intake ([6]; compared with the control diet): no effect
Compound: C/C(=C\CC/C(C)=C/CC[C@]1(C)CCc2cc(O)cc(C)c2O1)CC/C=C(\C)C(=O)O [δTE-13’-COOH]
LC3-II, a marker of autophagy (HCT-116 cells [2]): increase of LC3-II
cell viability (HT-29 cells): decreased the viability
effect on body weight ([6]; compared with the control diet): no effect
decrease in number of large tumors (> 2 mm^2) ([6]; compared with controls, p < 0.05): 58%
colon tumors per mouse ([6]; mean ± SEM, n = 15-17, p < 0.01 vs control diet (4.7 ± 0.3)): 3.1 ± 0.3 tumors per mouse
apoptosis (annexin V staining) (HCT-116 cells [4]): induced early and late-stage apoptosis
cell viability (HCT-116 cells [5]): decreased the viability
